Measurements: ChEMBL document CHEMBL4152384, “Pyrtriazoles, a Novel Class of Store-Operated Calcium Entry Modulators: Discovery, Biological Profiling, and in Vivo Proof-of-Concept Efficacy in Acute Pancreatitis” (J Med Chem, 2018)
The source made the active and inactive calls. No cut-off for these calls is given here.

Experiments:
[1] = Drug metabolism in CD1 mouse liver microsomes assessed as 1-(4-(4-(3-Carboxyphenyl)-1H-1,2,3-triazol-1-yl)phenyl)-5-(trifluoromethyl)-1H-pyrazole-4-carboxylic Acid metabolite formation at 50 uM after 60 mins by mass spectroscopic analysis; format: ADME, microsome
[2] = Half life in ip dosed CD1 mouse by LC-ESI-MS analysis; format: ADME, organism-based; settings: in vivo
[3] = Plasma concentration in ip dosed CD1 mouse by LC-ESI-MS analysis; format: ADME, organism-based; settings: in vivo
[4] = Metabolic stability in CD1 mouse plasma assessed as residual compound level at 50 uM after 30 mins by LC-UV analysis; format: ADME, cell-free; settings: read-out: Stability
Procedure, shortened: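 Compounds incubated in mouse plasma for 30 min; percentage of residual substrate determined.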

[5] = system: Mus musculus; assay: Volume of distribution in ip dosed CD1 mouse by LC-ESI-MS analysis; format: ADME, organism-based; settings: in vivo
[6] = system: Mus musculus; assay: Protection against cerulein-induced pancreatitis in CD1 mouse assessed as reduction in neutrophil infiltration at 40 mg/kg, ip administered at 30 and 150 mins post first cerulein addition by myeloperoxidase staining based spectrophotometry; format: functional, organism-based
[7] = system: voltage-gated calcium channel (Mus musculus); assay: Antagonist activity at voltage-gated calcium channels in C57/BL6 mouse cerebellar granule cells assessed as inhibition of KCl-induced voltage dependent calcium entry at 10 uM by fura-2-based assay
[8] = system: Mus musculus; assay: Acute toxicity in CD1 mouse assessed as histological alterations in heart at 40 mg/kg, ip administered as single dose for 14 days; format: organism-based; settings: in vivo, 336 h
[9] = system: Mus musculus; assay: Acute toxicity in CD1 mouse assessed as histological alterations in lung at 40 mg/kg, ip administered as single dose for 14 days; format: organism-based; settings: in vivo, 336 h
[10] = Drug metabolism in CD1 mouse liver microsomes assessed as ester group hydrolysis at 50 uM after 60 mins in presence of NADPH/UDPGA; format: ADME, microsome; settings: 1 h
[11] = system: Mus musculus; assay: Acute toxicity in CD1 mouse assessed as histological alterations in liver at 40 mg/kg, ip administered as single dose for 14 days; format: organism-based; settings: in vivo, 336 h
[12] = Drug metabolism in CD1 mouse liver microsomes assessed as 3-(1-(4-(4-((Pentan-2-yloxy)carbonyl)-5-(trifluoromethyl)-1H-pyrazol-1-yl)-phenyl)-1H-1,2,3-triazol-4-yl)benzoic Acid metabolite formation at 50 uM after 60 mins by mass spectroscopic analysis; format: ADME, microsome
[13] = target: Transient receptor potential cation channel subfamily M member 8 (Homo sapiens) (UniProt Q7Z2W7); assay: Antagonist activity at TRPM8 (unknown origin) expressed in HEK cells assessed as inhibition of menthol -mediated calcium increase at 10 uM by fura-2-based assay; format: cell-based
Transient receptor potential cation channel subfamily M member 8 (Homo sapiens), sequence (Q7Z2W7 whole entry, looked up): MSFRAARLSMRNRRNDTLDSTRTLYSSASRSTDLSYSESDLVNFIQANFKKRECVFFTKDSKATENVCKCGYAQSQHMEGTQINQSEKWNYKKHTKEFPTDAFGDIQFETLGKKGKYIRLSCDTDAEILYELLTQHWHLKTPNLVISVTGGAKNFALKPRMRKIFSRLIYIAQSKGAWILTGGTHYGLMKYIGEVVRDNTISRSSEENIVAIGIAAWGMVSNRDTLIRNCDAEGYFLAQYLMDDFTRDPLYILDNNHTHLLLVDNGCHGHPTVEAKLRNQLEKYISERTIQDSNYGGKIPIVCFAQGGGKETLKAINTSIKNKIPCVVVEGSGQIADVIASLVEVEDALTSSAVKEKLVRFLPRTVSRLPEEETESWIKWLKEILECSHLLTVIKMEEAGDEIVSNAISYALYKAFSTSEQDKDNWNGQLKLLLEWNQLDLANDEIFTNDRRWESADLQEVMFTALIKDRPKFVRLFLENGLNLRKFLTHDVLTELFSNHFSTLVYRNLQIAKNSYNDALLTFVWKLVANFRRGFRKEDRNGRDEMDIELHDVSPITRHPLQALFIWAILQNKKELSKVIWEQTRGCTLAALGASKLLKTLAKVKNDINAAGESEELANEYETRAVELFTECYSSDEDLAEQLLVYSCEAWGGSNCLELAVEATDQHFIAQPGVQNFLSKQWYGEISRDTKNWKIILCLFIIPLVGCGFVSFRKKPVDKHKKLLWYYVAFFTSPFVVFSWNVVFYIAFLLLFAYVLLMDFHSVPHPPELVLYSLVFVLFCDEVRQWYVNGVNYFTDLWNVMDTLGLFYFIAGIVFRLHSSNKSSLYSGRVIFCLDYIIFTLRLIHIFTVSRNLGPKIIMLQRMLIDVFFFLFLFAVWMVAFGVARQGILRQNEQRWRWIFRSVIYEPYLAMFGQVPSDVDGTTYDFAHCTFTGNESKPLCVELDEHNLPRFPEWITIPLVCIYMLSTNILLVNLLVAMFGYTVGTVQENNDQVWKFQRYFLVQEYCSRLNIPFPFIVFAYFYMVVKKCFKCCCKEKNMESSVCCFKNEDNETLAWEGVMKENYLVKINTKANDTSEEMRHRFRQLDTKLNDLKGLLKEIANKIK
Procedure, shortened: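 TRPM8-overexpressing Hek cells; calcium rise evoked by menthol (100 μM), test compounds at 10 μM; peak amplitude read out; mean ± SEM of 600 cells from 30 plates on four separate experimental days.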

[14] = system: Mus musculus; assay: Acute toxicity in CD1 mouse assessed as histological alterations in ileum at 40 mg/kg, ip administered as single dose for 14 days; format: organism-based; settings: in vivo, 336 h
[15] = system: Mus musculus; assay: Acute toxicity in CD1 mouse assessed as signs of distress at 40 mg/kg, ip administered as single dose for 14 days; format: organism-based; settings: in vivo, 336 h
[16] = system: Mus musculus; assay: Acute toxicity in CD1 mouse assessed as histological alterations in stomach at 40 mg/kg, ip administered as single dose for 14 days; format: organism-based; settings: in vivo, 336 h
[17] = target: Short transient receptor potential channel 1 & 3/Stromal interaction molecule 1/Calcium release-activated calcium channel protein 1 (Homo sapiens) (UniProt Q96D31+Q13507+Q13586+P48995); assay: Modulation of TRPC1/TRPC3/STIM1/Orai1 in HEK cells assessed as induction of store-operated calcium entry by measuring residual activity at 10 uM preincubated for 30 mins followed by tBhQ-mediated Ca2+ depletion and Ca2+ re-addition to extracellular solution measured for 600 secs by Fluo-4 AM-based fluorometric assay relative to control; format: cell-based
[18] = Metabolic stability in CD1 mouse liver S9 fraction assessed as residual compound level at 50 uM after 1 hr; format: ADME, subcellular; settings: read-out: Stability
Procedure, shortened: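 Hydrolytic stability measured in mouse liver S9 fraction; residual substrate quantified after 1 h incubation.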

[19] = system: Mus musculus; assay: Protection against cerulein-induced pancreatitis in CD1 mouse assessed as reduction in pancreatic inflammation at 40 mg/kg, ip administered at 30 and 150 mins post first cerulein addition by hematoxylin and eosin staining based microscopy; format: functional, organism-based
[20] = Clearance in ip dosed CD1 mouse by LC-ESI-MS analysis; format: ADME, organism-based; settings: in vivo
[21] = system: Mus musculus; assay: Protection against cerulein-induced pancreatitis in CD1 mouse assessed as reduction in pancreatic edema at 40 mg/kg, ip administered at 30 and 150 mins post first cerulein addition by hematoxylin and eosin staining based microscopy; format: functional, organism-based
[22] = target: Short transient receptor potential channel 1 & 3/Stromal interaction molecule 1/Calcium release-activated calcium channel protein 1 (Homo sapiens, UniProt P48995+Q13507+Q13586+Q96D31); assay: Modulation of TRPC1/TRPC3/STIM1/Orai1 in HEK cells assessed as induction of store-operated calcium entry by measuring residual activity preincubated for 30 mins followed by tBhQ-mediated Ca2+ depletion and Ca2+ re-addition to extracellular solution measured for 600 secs by Fluo-4 AM-based fluorometric assay relative to control; format: cell-based
Short transient receptor potential channel 1 & 3/Stromal interaction molecule 1/Calcium release-activated calcium channel protein 1, sequence (Q96D31 whole entry): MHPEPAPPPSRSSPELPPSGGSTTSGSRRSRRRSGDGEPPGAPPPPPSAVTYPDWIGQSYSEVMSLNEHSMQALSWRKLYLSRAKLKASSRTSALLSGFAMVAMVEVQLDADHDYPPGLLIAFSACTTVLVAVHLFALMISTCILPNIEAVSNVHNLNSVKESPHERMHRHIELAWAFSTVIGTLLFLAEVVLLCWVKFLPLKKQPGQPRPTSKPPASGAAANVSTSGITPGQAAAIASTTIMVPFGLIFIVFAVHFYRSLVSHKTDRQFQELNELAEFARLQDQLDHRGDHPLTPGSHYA
Short transient receptor potential channel 1 & 3/Stromal interaction molecule 1/Calcium release-activated calcium channel protein 1, sequence (Q13507 whole entry): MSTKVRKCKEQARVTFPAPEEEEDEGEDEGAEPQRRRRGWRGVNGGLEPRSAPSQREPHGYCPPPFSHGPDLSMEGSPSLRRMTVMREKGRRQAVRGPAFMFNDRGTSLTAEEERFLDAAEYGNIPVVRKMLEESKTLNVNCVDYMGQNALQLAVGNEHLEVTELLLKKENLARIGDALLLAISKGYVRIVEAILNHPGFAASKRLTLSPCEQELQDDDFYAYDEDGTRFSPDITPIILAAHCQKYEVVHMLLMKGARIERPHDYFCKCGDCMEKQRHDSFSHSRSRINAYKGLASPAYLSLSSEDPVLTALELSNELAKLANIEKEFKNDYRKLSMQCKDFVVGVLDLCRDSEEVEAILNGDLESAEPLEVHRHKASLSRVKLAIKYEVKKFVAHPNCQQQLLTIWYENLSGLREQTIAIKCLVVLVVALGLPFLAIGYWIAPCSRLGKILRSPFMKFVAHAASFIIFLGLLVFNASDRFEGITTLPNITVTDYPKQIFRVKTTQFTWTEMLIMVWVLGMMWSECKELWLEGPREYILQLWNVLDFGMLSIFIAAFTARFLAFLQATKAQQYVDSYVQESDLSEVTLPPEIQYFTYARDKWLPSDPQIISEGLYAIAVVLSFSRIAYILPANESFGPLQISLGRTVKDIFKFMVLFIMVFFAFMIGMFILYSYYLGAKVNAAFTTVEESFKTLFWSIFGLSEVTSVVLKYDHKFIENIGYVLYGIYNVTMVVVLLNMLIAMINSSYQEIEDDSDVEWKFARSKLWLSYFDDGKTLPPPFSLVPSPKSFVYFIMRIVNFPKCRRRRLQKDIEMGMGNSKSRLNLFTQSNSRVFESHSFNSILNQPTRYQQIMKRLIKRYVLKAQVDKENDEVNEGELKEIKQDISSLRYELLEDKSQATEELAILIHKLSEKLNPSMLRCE
Short transient receptor potential channel 1 & 3/Stromal interaction molecule 1/Calcium release-activated calcium channel protein 1, sequence (Q13586 whole entry): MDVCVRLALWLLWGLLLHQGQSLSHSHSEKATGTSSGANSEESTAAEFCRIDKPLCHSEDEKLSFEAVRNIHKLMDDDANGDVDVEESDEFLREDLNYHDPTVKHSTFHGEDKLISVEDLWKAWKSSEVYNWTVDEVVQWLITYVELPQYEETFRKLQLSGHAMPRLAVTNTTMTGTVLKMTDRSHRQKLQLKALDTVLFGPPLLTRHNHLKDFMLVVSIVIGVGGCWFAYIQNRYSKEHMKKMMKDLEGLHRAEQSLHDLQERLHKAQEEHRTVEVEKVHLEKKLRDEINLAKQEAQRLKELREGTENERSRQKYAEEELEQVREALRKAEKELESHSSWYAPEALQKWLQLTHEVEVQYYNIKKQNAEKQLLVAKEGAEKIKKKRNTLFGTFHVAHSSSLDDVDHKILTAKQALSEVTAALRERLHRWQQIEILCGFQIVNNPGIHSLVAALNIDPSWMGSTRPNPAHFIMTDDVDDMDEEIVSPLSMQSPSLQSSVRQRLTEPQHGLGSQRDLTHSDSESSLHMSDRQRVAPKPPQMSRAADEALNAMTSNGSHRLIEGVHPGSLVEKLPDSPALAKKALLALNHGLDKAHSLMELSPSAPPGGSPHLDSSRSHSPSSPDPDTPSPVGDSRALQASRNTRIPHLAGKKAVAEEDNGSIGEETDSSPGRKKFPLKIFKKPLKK
Short transient receptor potential channel 1 & 3/Stromal interaction molecule 1/Calcium release-activated calcium channel protein 1, sequence (P48995 whole entry): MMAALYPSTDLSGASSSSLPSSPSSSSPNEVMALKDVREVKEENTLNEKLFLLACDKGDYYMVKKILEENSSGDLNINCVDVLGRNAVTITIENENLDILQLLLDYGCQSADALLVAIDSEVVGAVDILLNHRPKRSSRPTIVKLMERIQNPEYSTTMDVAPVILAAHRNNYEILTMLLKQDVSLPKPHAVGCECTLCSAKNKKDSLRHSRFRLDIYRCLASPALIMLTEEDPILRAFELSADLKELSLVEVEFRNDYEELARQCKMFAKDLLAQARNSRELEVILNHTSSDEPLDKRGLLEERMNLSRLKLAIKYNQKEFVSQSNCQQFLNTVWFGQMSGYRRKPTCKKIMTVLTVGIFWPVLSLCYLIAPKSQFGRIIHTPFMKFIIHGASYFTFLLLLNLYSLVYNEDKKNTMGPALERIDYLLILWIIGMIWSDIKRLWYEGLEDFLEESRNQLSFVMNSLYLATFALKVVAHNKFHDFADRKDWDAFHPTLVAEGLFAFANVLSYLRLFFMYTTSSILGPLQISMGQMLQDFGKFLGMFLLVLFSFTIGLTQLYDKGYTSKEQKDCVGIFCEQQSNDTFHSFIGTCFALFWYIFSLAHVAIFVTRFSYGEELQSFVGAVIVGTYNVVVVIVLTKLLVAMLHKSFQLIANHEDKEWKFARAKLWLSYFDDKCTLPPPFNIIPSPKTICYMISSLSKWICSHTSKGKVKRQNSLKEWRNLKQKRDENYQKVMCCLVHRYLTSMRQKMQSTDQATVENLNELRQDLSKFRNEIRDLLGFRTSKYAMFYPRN

[23] = system: voltage-gated calcium channel (Mus musculus); assay: Antagonist activity at voltage-gated calcium channels in C57/BL6 mouse cerebellar granule cells assessed as inhibition of KCl-induced voltage dependent calcium entry at 10 uM by fura-2-based assay; remark: listed apart in the source
[24] = target: Transient receptor potential cation channel subfamily V member 1 (Homo sapiens) (UniProt Q8NER1); assay: Antagonist activity at TRPV1 (unknown origin) expressed in HEK cells assessed as inhibition of capsaicin-induced calcium increase at 10 uM by fura-2-based assay; format: cell-based
Transient receptor potential cation channel subfamily V member 1 (Homo sapiens), sequence (Q8NER1 whole entry): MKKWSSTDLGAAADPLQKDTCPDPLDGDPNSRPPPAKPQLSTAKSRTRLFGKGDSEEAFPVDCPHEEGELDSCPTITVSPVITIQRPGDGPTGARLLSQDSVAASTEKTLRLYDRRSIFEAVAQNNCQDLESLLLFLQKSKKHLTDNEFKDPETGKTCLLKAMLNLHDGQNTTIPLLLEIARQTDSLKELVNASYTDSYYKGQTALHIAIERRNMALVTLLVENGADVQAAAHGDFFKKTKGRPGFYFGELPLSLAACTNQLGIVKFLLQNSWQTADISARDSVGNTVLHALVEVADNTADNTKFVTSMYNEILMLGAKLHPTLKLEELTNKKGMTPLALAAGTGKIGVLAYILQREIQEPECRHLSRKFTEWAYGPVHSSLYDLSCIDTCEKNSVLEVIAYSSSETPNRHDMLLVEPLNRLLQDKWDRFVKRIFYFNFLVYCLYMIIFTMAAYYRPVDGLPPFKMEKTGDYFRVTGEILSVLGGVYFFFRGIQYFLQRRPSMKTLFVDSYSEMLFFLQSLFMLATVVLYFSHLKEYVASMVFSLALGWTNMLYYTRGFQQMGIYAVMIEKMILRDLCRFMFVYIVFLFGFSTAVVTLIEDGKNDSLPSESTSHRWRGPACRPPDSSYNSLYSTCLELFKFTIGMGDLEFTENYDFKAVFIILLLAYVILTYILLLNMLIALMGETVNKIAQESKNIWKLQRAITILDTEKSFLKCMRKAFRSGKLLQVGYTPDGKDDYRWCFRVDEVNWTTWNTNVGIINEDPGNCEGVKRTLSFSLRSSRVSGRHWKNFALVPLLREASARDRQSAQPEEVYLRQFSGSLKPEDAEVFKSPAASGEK
Procedure, shortened: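 TRPV1-overexpressing Hek cells; calcium rise evoked by capsaicin (100 nM), test compounds at 10 μM; peak amplitude read out; mean ± SEM of 600 cells from 30 plates on four separate experimental days.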

[25] = system: Mus musculus; assay: Acute toxicity in CD1 mouse assessed as histological alterations in brain at 40 mg/kg, ip administered as single dose for 14 days; format: organism-based; settings: in vivo, 336 h
[26] = Drug metabolism in CD1 mouse liver microsomes assessed as ester group hydrolysis at 50 uM after 60 mins in absence of NADPH/UDPGA; format: ADME, microsome; settings: 1 h
[27] = Cmax in ip dosed CD1 mouse after 1 hr by LC-ESI-MS analysis; format: ADME, organism-based; design: route intraperitoneal; settings: in vivo
[28] = system: Mus musculus; assay: Acute toxicity in CD1 mouse assessed as effect on body weight at 40 mg/kg, ip administered as single dose for 14 days; format: organism-based; settings: in vivo, 336 h
[29] = system: Mus musculus; assay: Acute toxicity in CD1 mouse assessed as histological alterations in kidney at 40 mg/kg, ip administered as single dose for 14 days; format: organism-based; settings: in vivo, 336 h
[30] = Cytotoxicity against HEK cells assessed as cell viability at 10 uM by MTT assay relative to control; format: cell-based; settings: human, read-out: Activity
Procedure, shortened: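 Hek cells treated 24 h with compound at 10 μM; viability determined by MTT assay.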

[31] = system: Mus musculus; assay: Acute toxicity in CD1 mouse assessed as mortality at 40 mg/kg, ip administered as single dose for 14 days; format: organism-based; settings: in vivo, 336 h

## CCCC(C)OC(=O)c1cnn(-c2ccc(-n3cc(-c4cccc(C(=O)O)c4)nn3)cc2)c1C(F)(F)F (stereo unspecified)
[1]
  Drug metabolism: Metabolite_Notdetected
[2]
  half-life: 1.3 h
[3]
  concentration: 1200 nM
[4]
  remaining at 0.5 h, 50 µM: 97.8%
[5]
  Vd: 32 L/kg
[6]
  Activity: Active
[7]
  inhibition: inactive
[8]
  Activity: Non-Toxic
[9]
  Activity: Non-Toxic
[10]
  Drug metabolism: Metabolite_Detected
[11]
  Activity: Non-Toxic
[12]
  Drug metabolism: Metabolite_Detected
[13]
  inhibition: inactive
[14]
  Activity: Non-Toxic
[15]
  Activity: Non-Toxic
[16]
  Activity: Non-Toxic
[17]
  Activity: 17.5%
[18]
  remaining at 1 h, 50 µM: 73.7%
[19]
  Activity: Active
[20]
  CL/F: 283 mL/min/kg
[21]
  Activity: Active
[22]
  IC50: 4.4 µM
[23]
  inhibition: inactive
[24]
  inhibition: inactive
[25]
  Activity: Non-Toxic
[26]
  Drug metabolism: Metabolite_Detected
[27]
  Cmax: 640 ng/mL
[28]
  Activity: Non-Toxic
[29]
  Activity: Non-Toxic
[30]
  viability at 10 µM: 93.6%
[31]
  Activity: Non-Toxic
